# Measurements gathered from unrelated publications.
# Each line is one published result; the experiments were not run side by side.
# KIT L576P: Mast/stem cell growth factor receptor Kit (KIT, Homo sapiens, UniProt P10721, L576P)
# KIT: Mast/stem cell growth factor receptor Kit (KIT, Homo sapiens, UniProt P10721)
# KIT D816V: Mast/stem cell growth factor receptor Kit (KIT, Homo sapiens, UniProt P10721, D816V)
# KIT D816H: Mast/stem cell growth factor receptor Kit (KIT, Homo sapiens, UniProt P10721, D816H)
# KIT A829P: Mast/stem cell growth factor receptor Kit (KIT, Homo sapiens, UniProt P10721, A829P)
# KIT V559D: Mast/stem cell growth factor receptor Kit (KIT, Homo sapiens, UniProt P10721, V559D)
# KIT V559D/V654A: Mast/stem cell growth factor receptor Kit (KIT, Homo sapiens, UniProt P10721, V559D/V654A)
target,assay,conditions,remaining binding,Compound
KIT L576P,"binding, competition with immobilised ligand",1 µM,8.7%,O=C(NCCCN1CCOCC1)c1ccc(Nc2nccc(-c3cc4ccccc4s3)n2)cc1
KIT,binding,1 µM,100%,CC1CCCN1c1nccc(-c2cnn3ncccc23)n1 (stereo not drawn)
KIT D816V,"cell-free assay, competition with immobilised ligand",1 µM,100%,C[C@@]1(Cc2ccc(C#N)cc2)C(=O)N(c2cc(Cl)cc(Cl)c2)c2ncc(C(=O)NC3(c4nc(C5CCC5)no4)CC3)n21
KIT L576P,binding,10 µM,0.45%,CN1CCN(c2ccc(Nc3nccc(-c4ccccc4)n3)cc2C(F)(F)F)CC1
KIT D816H,"binding, competition with immobilised ligand",1 µM,100%,CCN1CCN(Cc2ccc(C(=O)Nc3ccc(C)c(Oc4ccc5c(c4)CC(=O)N5)c3)cc2C(F)(F)F)CC1
KIT A829P,binding,1 µM,85%,COc1ccnn2ncc(-c3ccnc(N(C)C)n3)c12
KIT V559D,"binding, competition with immobilised ligand",1 µM,100%,Cc1c(C(=O)O)cc(-c2ccc(C3CCNCC3)cc2)c2ccc(-c3ccc(C(F)(F)F)cc3)cc12
"Mast/stem cell growth factor receptor Kit, autoinhibited (KIT, Homo sapiens, UniProt P10721)","binding, competition with immobilised ligand",10 µM,100%,Cc1nc(NC(=O)N2CCC[C@H]2C(N)=O)sc1-c1ccnc(C(C)(C)C(F)(F)F)c1
KIT A829P,"cell-free assay, competition with immobilised ligand",1 µM,100%,O=C(N1CCS(=O)(=O)CC1)N1C[C@H](c2ccc(OC(F)(F)F)cc2)C[C@H](c2nc(C3CC3)no2)C1
KIT V559D/V654A,"binding, competition with immobilised ligand",1 µM,96%,CNC(=O)[C@@H]1CC[C@@H](n2c(-c3ccc4cnccc4c3)nc3ccc(C(=O)NCc4cccc(C(N)=O)c4)cc32)C1
KIT,"binding, competition with immobilised ligand",1 µM,100%,O=C(Nc1c[nH]nc1C(=O)NC1CCNCC1)c1cc(F)cc(F)c1
KIT,"binding, competition with immobilised ligand",0.1 µM,38%,C[C@@H](c1ccc(-n2cnc3c(N)ncnc32)cc1)N1CCc2nn(C)c(Cc3ccccc3)c2C1=O
KIT A829P,"cell-free assay, competition with immobilised ligand",1 µM,100%,Cc1cc(-n2nc(Cc3cc(F)cc(C(F)(F)F)c3)nc2C)ccc1C(N)=O
"Mast/stem cell growth factor receptor Kit (KIT, Homo sapiens, UniProt P10721, T670I/V559D)",binding,1 µM,98%,C[C@H]1CCN(c2nccc(-c3cnn4ncccc34)n2)C1
KIT D816V,"cell-free assay, competition with immobilised ligand",1 µM,100%,C[C@H](NC(=O)c1cnc2n1[C@](C)(Cc1ccc(C#N)cc1)C(=O)N2c1cc(Cl)c(F)c(Cl)c1)C(=O)NC1(c2ccccn2)CC1
KIT V559D,"binding, competition with immobilised ligand",1 µM,6.6%,O=C(c1ccc(Nc2ncc(Cl)c(-c3cc4ccccc4s3)n2)cc1)N1CCC(N2CCCC2)CC1
KIT D816H,binding,1 µM,83%,Cc1cnn2ncc(-c3ccnc(N(C)C)n3)c2c1
KIT D816V,"binding, competition with immobilised ligand",1 µM,5.2%,Cc1cnc(Nc2ccc(C(=O)N3CCC(N4CCCC4)CC3)cc2)nc1-c1cc2ccccc2s1
KIT D816H,binding,1 µM,80%,c1cnn2ncc(-c3ccnc(N4CCC45COC5)n3)c2c1
KIT D816V,"cell-free assay, competition with immobilised ligand",1 µM,100%,COc1cccc(CNC(=O)c2nc3scc(COCc4ccc(C(=O)O)cc4)c3c(=O)[nH]2)c1
KIT V559D/V654A,binding,1 µM,100%,N[C@@H]1CCN(c2nccc(-c3cnn4ncccc34)n2)C1
KIT L576P,"binding, competition with immobilised ligand",1 µM,100%,Nc1ncc2c(n1)-c1c([nH]c3ccc(C#CC4CC4)cc13)CCCC2
KIT A829P,"cell-free assay, competition with immobilised ligand",1 µM,100%,O=C(O)c1cc(-c2ccc(C3CCNCC3)cc2)c2ccc(-c3ccc(C(F)(F)F)cc3)cc2c1
KIT,binding,1 µM,100%,CN(CCCC(F)(F)F)c1nccc(-c2cnn3ncccc23)n1
